Experimental data as given in ChEMBL document CHEMBL2029264, “Indole-based fibrates as potential hypolipidemic and antiobesity agents” (J Med Chem, 2012).
Activity calls are given as the source filed them. No cut-off for these calls is given here.

Assays:
[1] = tested on: Rattus norvegicus; assay: Antiobesity activity in HFD-induced hyperlipidemic Charles Foster rat assessed as decrease in mesenteric fat-pad at 100 mg/kg, po administered for 4 weeks; type: functional, organism-based; parameters: dose 100 mg/kg
In short: (§1)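 Adult male Charles Foster rats given high-fat or normal diet 4 weeks, then diet plus vehicle or daily dosing 4 more weeks, sacrificed at week 8. Body weight gain, food intake, food efficiency ratio (weight gain/food intake over the period), and mesenteric, gonadal, inguinal and perirenal fat-pad weights recorded; mean ± SD, n = 6.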

[2] = tested on: Rattus norvegicus; assay: Antihyperlipidemic activity in HFD-induced hyperlipidemic Charles Foster rat assessed as increase in cholic acid excretion in feces at 100 mg/kg/day, po administered for 4 weeks measured after 30 days relative to control; type: functional
In short: (§2)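 Rats fed high-fat diet 4 weeks, then diet plus daily dosing 4 weeks. Cholic and deoxycholic acid excreted in feces measured; dosed groups compared with high-fat group, control compared with high-fat group.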

[3] = tested on: Rattus norvegicus; assay: Antihyperlipidemic activity in HFD-induced hyperlipidemic Charles Foster rat assessed as increase in plasma HDL-apoprotein level at 100 mg/kg, po administered for 4 weeks relative to control; type: functional
In short: (§3)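 After 4 weeks high-fat feeding plus 4 weeks daily dosing, overnight fast, retro-orbital blood into EDTA tubes. Serum split into VLDL, LDL and HDL by polyanionic precipitation; each fraction assayed for TC, PL, TG and apoprotein (mg/dL plasma). Pooled data from 6 rats/group, mean ± SD, dosed groups compared with high-fat group.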

[4] = tested on: Rattus norvegicus; assay: Antihyperlipidemic activity in po dosed Triton WR-1339-induced hyperlipidemic rat assessed as decrease in plasma phospholipid level; type: functional, organism-based
In short: (§4)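 Triton WR-1339 given to rats to induce hyperlipidemia; oral dosing. Plasma TC, PL, TG in mg/dL; PHLA as […]/h/mL plasma. Mean ± SD of six rats; Triton group compared with control, Triton plus dosed group compared with Triton group.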

[5] = tested on: Rattus norvegicus; assay: Antihyperlipidemic activity in HFD-induced hyperlipidemic Charles Foster rat assessed as decrease in serum phospholipid level at 100 mg/kg, po administered for 4 weeks relative to control; type: functional; parameters: scale not given: the % may be the effect or the level left
In short: (§5)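 Male Charles Foster rats (200−225 g): high-fat diet 4 weeks, then diet plus daily dosing 4 weeks. Overnight fast, retro-orbital blood in EDTA (3 mg/mL blood), centrifuged to serum. TC, PL, TG in mg/dL; LCAT as nmol cholesterol released/h/L plasma. Mean ± SD; dosed groups compared with high-fat group, P by significance levels.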

[6] = tested on: Rattus norvegicus; assay: Antihyperlipidemic activity in Triton WR-1339-induced hyperlipidemic rat assessed as increase in LCAT enzyme level at 50 mg/kg, po; type: functional
In short: (§6)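 Separate set of Triton WR-1339-induced hyperlipidemic rats, oral doses of 50, 100 and 150 mg/kg. Plasma TC, PL, TG in mg/dL; PHLA as […]/h/mL plasma. Mean ± SD of six rats versus Triton group.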

[7] = tested on: Rattus norvegicus; assay: Antiobesity activity in HFD-induced hyperlipidemic Charles Foster rat assessed as decrease in perirenal fat-pad at 100 mg/kg, po administered for 4 weeks; type: functional, organism-based; parameters: dose 100 mg/kg; in short: as §1
[8] = tested on: Rattus norvegicus; assay: Antihyperlipidemic activity in Triton WR-1339-induced hyperlipidemic rat assessed as decrease in plasma total cholesterol level at 100 mg/kg, po relative to control; type: functional; parameters: scale not given: the % may be the effect or the level left; in short: as §4
[9] = tested on: Rattus norvegicus; assay: Antihyperlipidemic activity in HFD-induced hyperlipidemic Charles Foster rat assessed as decrease in liver total cholesterol level at 100 mg/kg, po administered for 4 weeks relative to control; type: functional; parameters: scale not given: the % may be the effect or the level left
In short: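 Adult male Charles Foster rats (200−225 g), high-fat diet 4 weeks, then diet plus daily dosing 4 more weeks; overnight fast, sacrifice, liver washed in cold 0.15 M KCl and held at 4 °C. Lipids extracted from liver homogenate in CHCl3/CH3OH (2:1 v/v), TC, PL and TG read in mg/g; pooled data from 6 rats/group, mean ± SD.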

[10] = tested on: Rattus norvegicus; assay: Antihyperlipidemic activity in Triton WR-1339-induced hyperlipidemic rat assessed as decrease in plasma triglyceride level at 150 mg/kg, po; type: functional; in short: as §6
[11] = tested on: Rattus norvegicus; assay: Antihyperlipidemic activity in HFD-induced hyperlipidemic Charles Foster rat assessed as decrease in plasma VLDL-total cholesterol level at 100 mg/kg, po administered for 4 weeks relative to control; type: functional; parameters: scale not given: the % may be the effect or the level left; in short: as §3
[12] = tested on: Rattus norvegicus; assay: Antihyperlipidemic activity in Triton WR-1339-induced hyperlipidemic rat assessed as increase in PHLA enzyme level at 100 mg/kg, po; type: functional; in short: as §4
[13] = tested on: Rattus norvegicus; assay: Antihyperlipidemic activity in HFD-induced hyperlipidemic Charles Foster rat assessed as increase in serum LCAT enzyme level at 100 mg/kg, po administered for 4 weeks relative to control; type: functional; in short: as §5
[14] = tested on: Rattus norvegicus; assay: Antihyperlipidemic activity in po dosed Triton WR-1339-induced hyperlipidemic rat assessed as increase in LCAT enzyme level; type: functional, organism-based; in short: as §4
[15] = tested on: Rattus norvegicus; assay: Antiobesity activity in HFD-induced hyperlipidemic Charles Foster rat assessed as decrease in inguinal fat-pad at 100 mg/kg, po administered for 4 weeks; type: functional, organism-based; parameters: dose 100 mg/kg; in short: as §1
[16] = tested on: Rattus norvegicus; assay: Antihyperlipidemic activity in HFD-induced hyperlipidemic Charles Foster rat assessed as decrease in plasma VLDL-triglyceride level at 100 mg/kg, po administered for 4 weeks relative to control; type: functional; parameters: scale not given: the % may be the effect or the level left; in short: as §3
[17] = tested on: Rattus norvegicus; assay: Antihyperlipidemic activity in Triton WR-1339-induced hyperlipidemic rat assessed as decrease in plasma triglyceride level at 50 mg/kg, po; type: functional; in short: as §6
[18] = tested on: Rattus norvegicus; assay: Antihyperlipidemic activity in Triton WR-1339-induced hyperlipidemic rat assessed as increase in PHLA enzyme level at 150 mg/kg, po; type: functional; in short: as §6
[19] = tested on: Rattus norvegicus; assay: Antiobesity activity in HFD-induced hyperlipidemic Charles Foster rat assessed as decrease in food efficacy ratio at 100 mg/kg, po administered for 4 weeks; type: functional, organism-based; parameters: dose 100 mg/kg; in short: as §1
[20] = tested on: Rattus norvegicus; assay: Antihyperlipidemic activity in HFD-induced hyperlipidemic Charles Foster rat assessed as decrease in serum total cholesterol level at 100 mg/kg, po administered for 4 weeks relative to control; type: functional; parameters: scale not given: the % may be the effect or the level left; in short: as §5
[21] = tested on: Rattus norvegicus; assay: Antihyperlipidemic activity in Triton WR-1339-induced hyperlipidemic rat assessed as decrease in plasma phospholipid level at 50 mg/kg, po; type: functional; in short: as §6
[22] = tested on: Rattus norvegicus; assay: Antiobesity activity in HFD-induced hyperlipidemic Charles Foster rat assessed as decrease in gonadal fat-pad at 100 mg/kg, po administered for 4 weeks; type: functional, organism-based; parameters: dose 100 mg/kg; in short: as §1
[23] = tested on: Rattus norvegicus; assay: Antihyperlipidemic activity in HFD-induced hyperlipidemic Charles Foster rat assessed as reactivation of LPL activity at 100 mg/kg, po administered for 4 weeks relative to control; type: functional
In short: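 Male Charles Foster rats fed high-fat diet 4 weeks, then diet plus daily dosing 4 weeks. Liver homogenized (10% w/v) in cold 100 mM phosphate buffer pH 7.2; total lipolytic LPL activity read as nmol free fatty acid formed/h/mg protein; pooled data from 6 rats/group, mean ± SD.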

[24] = tested on: Rattus norvegicus; assay: Antihyperlipidemic activity in Triton WR-1339-induced hyperlipidemic rat assessed as decrease in plasma total cholesterol level at 150 mg/kg, po; type: functional; in short: as §6
[25] = tested on: Rattus norvegicus; assay: Antihyperlipidemic activity in HFD-induced hyperlipidemic Charles Foster rat assessed as increase in deoxycholic acid excretion in feces at 100 mg/kg/day, po administered for 4 weeks measured after 30 days relative to control; type: functional; in short: as §2
[26] = tested on: Rattus norvegicus; assay: Antihyperlipidemic activity in HFD-induced hyperlipidemic Charles Foster rat assessed as decrease in macrovesicular steatosis at 100 mg/kg, po administered for 4 weeks by light microscopic analysis; type: functional, organism-based; parameters: dose 100 mg/kg
In short: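 Rats on high-fat diet 4 weeks, then diet plus daily dosing for another 4 weeks before sacrifice. Liver sections 4 μm thick, stained with Ehrlich's hematoxylin and eosin, examined by light microscope for centrilobular macrovesicular steatosis.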

Compound	Activity [1]	Activity [2]	Activity [3]	Activity [4]	Activity [5]	Activity [6]	Activity [7]	Activity [8]	Activity [9]	Activity [10]	Activity [11]	percent increase [12]	Activity [13]	Activity [14]	Activity [15]	Activity [16]	Activity [17]	percent increase [18]	Activity [19]	Activity [20]	further results
CCOC(=O)C(C)Oc1ccc(C(c2cn(CC)c3ccccc23)c2cn(CC)c3ccccc23)cc1 (configuration not stated)	Active	26%	16%	Dose-dependent effect	24%	8 nmol/h/mL	Active	22%	23%	26 mg/dL	21%	12%	32%	Dose-dependent effect	Active	24%	12 mg/dL	15%	Active	25%	Activity [21]: 15 mg/dL; Activity [22]: Active; Activity [23]: 20%; Activity [24]: 33 mg/dL; Activity [25]: 28%; Activity [26]: Active
CCOC(=O)CCCOc1ccc(C(c2cn(C)c3ccccc23)c2cn(C)c3ccccc23)cc1	Active	21%	14%	Dose-dependent effect	25%	11 nmol/h/mL	Active	20%	26%	27 mg/dL	15%	15%	29%	Dose-dependent effect	Active	17%	13 mg/dL	20%	Active	28%	Activity [21]: 16 mg/dL; Activity [22]: Active; Activity [23]: 14%; Activity [24]: 35 mg/dL; Activity [25]: 31%; Activity [26]: Active
